Calls of active or inactive are those of the source. The calls are words filed in the database; no cut-off is given here.
How the values were obtained:
Human alphaherpesvirus 2 = test: Antiviral activity against Herpes simplex virus type 2 infected in human HEL299 cells assessed as inhibition of virus-induced cytopathic effect after 3 to 6 days by MTS assay; assay type: functional, organism-based
Punta Toro virus = test: Antiviral activity against Punta Toro virus infected in African green monkey Vero cells assessed as inhibition of virus-induced cytopathic effect after 3 to 6 days by MTS assay; assay type: functional, organism-based
[1] = Cytotoxicity against MDCK cells assessed as alterations in normal cell morphology measured after 3 to 6 days by microscopic analysis; assay type: cell-based, Canis lupus familiaris; conditions: dog
How it was run: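 Uninfected MDCK cultures in FCS-free Ultra MDCK medium with trypsin received five-fold compound dilutions (up to […]) for 3–6 days at 35 °C. Microscopy scored morphology, and MCC was taken as the lowest concentration causing minimal rounding, shrinking or lysis.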

Human adenovirus 2 = test: Antiviral activity against Human adenovirus type 2 infected in human HEL299 cells assessed as inhibition of virus-induced cytopathic effect after 3 to 6 days by MTS assay; assay type: functional, organism-based
Sindbis virus = test: Antiviral activity against Sindbis virus infected in African green monkey Vero cells assessed as inhibition of virus-induced cytopathic effect after 3 to 6 days by MTS assay; assay type: functional, organism-based
[2] = Cytotoxicity against human HeLa cells assessed as alterations in normal cell morphology measured after 3 to 6 days by microscopic analysis; assay type: cell-based
How it was run: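 Mock-infected HeLa cultures in 2% FCS medium received serial five-fold dilutions […] for 3–6 days at 37 °C. MCC was the lowest concentration giving microscopically visible minimal change in cell morphology (rounding, shrinking, lysis).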

[3] = system: Vesicular stomatitis virus; test: Antiviral activity against Vesicular stomatitis virus infected in human HEL299 cells assessed as inhibition of virus-induced cytopathic effect after 3 to 6 days by MTS assay; assay type: functional, organism-based
Human respirovirus 3 = test: Antiviral activity against Parainfluenza virus 3 infected in African green monkey Vero cells assessed as inhibition of virus-induced cytopathic effect after 3 to 6 days by MTS assay; assay type: functional, organism-based
Vero = test: Cytotoxicity against African green monkey Vero cells assessed as reduction in cell viability measured after 3 to 6 days by MTS assay; assay type: cell-based; conditions: chlorocebus sabaeus
[4] = system: Mammalian orthoreovirus 1; test: Antiviral activity against Reovirus-1 infected in African green monkey Vero cells assessed as inhibition of virus-induced cytopathic effect after 3 to 6 days by MTS assay; assay type: functional, organism-based
[5] = system: Respiratory syncytial virus; test: Antiviral activity against Respiratory syncytial virus Long infected in human HeLa cells assessed as inhibition of virus-induced cytopathic effect after 3 to 6 days by MTS based microscopy; assay type: functional, organism-based
MDCK = test: Cytotoxicity against MDCK cells assessed as reduction in cell viability measured after 3 to 6 days by MTS assay; assay type: cell-based, Canis lupus familiaris; conditions: dog
How it was run: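 Mock-infected MDCK plates were run in parallel (FCS-free Ultra MDCK medium with TPCK-trypsin) with serial five-fold dilutions up to […], 35 °C for 3–6 days. CC50 was interpolated from semi-log dose-response curves; mean of two or three experiments.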

Yellow fever virus = test: Antiviral activity against Yellow fever virus infected in African green monkey Vero cells assessed as inhibition of virus-induced cytopathic effect after 3 to 6 days by MTS assay; assay type: functional, organism-based
Influenza A virus = test: Antiviral activity against Influenza A virus (A/Puerto Rico/8/34(H1N1)) infected in MDCK cells assessed as protection against virus-induced reduction in cell viability after 3 to 6 days by MTS assay; assay type: functional, organism-based; conditions: A/Puerto Rico/8/1934(H1N1)
How it was run: (§1)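 MDCK cells seeded at 9000/well and infected one day later (semiconfluent) with 100 CCID50 virus. Medium was FCS-free Ultra MDCK with 2 μg/mL TPCK-trypsin. Serial five-fold compound dilutions (top 100 μM) were added with the virus, followed by 3–6 days at 35 °C. MTS read-out gave % protection versus virus and mock controls. EC50 was interpolated from semi-log curves; mean of two or three experiments.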

[6] = system: Human immunodeficiency virus; test: Antiviral activity against HIV; assay type: functional, organism-based
Human alphaherpesvirus 1 = test: Antiviral activity against Herpes simplex virus type 1 infected in human HEL299 cells assessed as inhibition of virus-induced cytopathic effect after 3 to 6 days by MTS assay; assay type: functional, organism-based
Coxsackievirus B4 = test: Antiviral activity against Coxsackie B4 virus infected in human HeLa cells assessed as inhibition of virus-induced cytopathic effect after 3 to 6 days by MTS assay; assay type: functional, organism-based
Influenza B virus = test: Antiviral activity against Influenza B virus B/Ned/537/05 infected in MDCK cells assessed as protection against virus-induced reduction in cell viability after 3 to 6 days by MTS assay; assay type: functional, organism-based; conditions: B/Ned/537/05, MDCK; how it was run: as §1
Human coronavirus 229E = test: Antiviral activity against Human coronavirus 229E infected in human HEL299 cells assessed as inhibition of virus-induced cytopathic effect after 3 to 6 days by MTS assay; assay type: functional, organism-based
Vaccinia virus = test: Antiviral activity against Vaccinia virus infected in human HEL299 cells assessed as inhibition of virus-induced cytopathic effect after 3 to 6 days by MTS assay; assay type: functional, organism-based; conditions: Orthopoxvirus vaccinia

Row | SMILES | Activity (Human alphaherpesvirus 2) | Activity (Punta Toro virus) | MCC [1] [µM] | Activity (Human adenovirus 2) | Activity (Sindbis virus) | MCC [2] [µM] | Activity [3] | Activity (Human respirovirus 3) | Activity (Vero) | Activity [4] | EC50 [5] [µM] | CC50 (MDCK) [µM] | Activity (Yellow fever virus) | EC50 (Influenza A virus) [µM] | Activity [6] | Activity (Human alphaherpesvirus 1) | Activity (Coxsackievirus B4) | EC50 (Influenza B virus) [µM] | Activity (Human coronavirus 229E) | Activity (Vaccinia virus)
1 | Cl.NC1=NC2(CCCN(Cc3ccccc3)C2)N(c2ccc(Cl)cc2)C(N)=N1 (stereo unspecified) | inactive | inactive | 100 | inactive | inactive | 100 | inactive | inactive | Non-Toxic | inactive | > 100 | 45 | inactive | > 100 | inactive | inactive | inactive | > 100 | inactive | inactive
2 | COCCN1C(N)=NC(N)=NC12CCN(C(=O)NC1CCC(C)CC1)CC2 (stereo unspecified) | inactive | inactive | > 100 | inactive | inactive | > 100 | inactive | inactive | Non-Toxic | inactive | > 100 | > 100 | inactive | > 100 | inactive | inactive | inactive | > 100 | inactive | inactive
3 | NC1=NC2(CCN(C(=O)C3CCC3)CC2)N(c2cccc(Cl)c2)C(N)=N1 | inactive | inactive | ≥ 20 | inactive | inactive | > 100 | inactive | inactive | Non-Toxic | inactive | > 100 | > 100 | inactive | 35 | inactive | inactive | inactive | 7.7 | inactive | inactive
4 | COCCN1C(N)=NC(N)=NC12CCN(S(=O)(=O)c1ccccc1)CC2 | inactive | inactive | > 100 | inactive | inactive | > 100 | inactive | inactive | Non-Toxic | inactive | > 100 | > 100 | inactive | > 100 | inactive | inactive | inactive | > 100 | inactive | inactive
5 | NC(=O)c1ncn([C@@H]2O[C@H](CO)[C@@H](O)[C@H]2O)n1 [RIBAVIRIN] |  |  | ≥ 20 |  |  | > 250 |  |  |  |  |  |  |  | 11 |  |  |  | 3.2 |  | 
6 | CCCN1C(N)=NC(N)=NC12CCN(C(=O)c1c(C)noc1C)CC2 | inactive | inactive | > 100 | inactive | inactive | > 100 | inactive | inactive | Non-Toxic | inactive | > 100 | > 100 | inactive | > 100 | inactive | inactive | inactive | > 100 | inactive | inactive
7 | COc1cccc(N2C(N)=NC(N)=NC23CCN(C(=O)c2ccc(C(F)(F)F)cc2C)CC3)c1 | inactive | inactive | > 100 | inactive | inactive | > 100 | inactive | inactive | Non-Toxic | inactive | > 100 | > 100 | inactive | > 100 | inactive | inactive | inactive | > 100 | inactive | inactive
8 | COc1cccc(N2C(N)=NC(N)=NC23CCN(C(=O)OC(C)(C)C)CC3)c1 | inactive | inactive | ≥ 100 | inactive | inactive | > 100 | inactive | inactive | Non-Toxic | inactive | > 100 | > 100 | inactive | 87 | inactive | inactive | inactive | 39 | inactive | inactive
9 | NC12CC3CC(CC(C3)C1)C2 [AMANTADINE] |  |  | > 500 |  |  |  |  |  |  |  |  | > 500 |  | 26 |  |  |  | > 500 |  | 
10 | CC(C)(C)OC(=O)N1CCC2(CC1)N=C(N)N=C(N)N2Cc1cccc(Cl)c1 | inactive | inactive | > 100 | inactive | inactive | > 100 | inactive | inactive | Non-Toxic | inactive | > 100 | > 100 | inactive | > 100 | inactive | inactive | inactive | > 100 | inactive | inactive
11 | NC1=NC2(CCNCC2)N(c2cccc(Cl)c2)C(N)=N1 | inactive | inactive | > 100 | inactive | inactive | > 100 | inactive | inactive | Non-Toxic | inactive | > 100 | > 100 | inactive | > 100 | inactive | inactive | inactive | > 100 | inactive | inactive
12 | COCCN1C(N)=NC(N)=NC12CCN(C(=O)c1cccn1C)CC2 | inactive | inactive | > 100 | inactive | inactive | > 100 | inactive | inactive | Non-Toxic | inactive | > 100 | > 100 | inactive | > 100 | inactive | inactive | inactive | > 100 | inactive | inactive
13 | CC(=O)N[C@H]1[C@H]([C@H](O)[C@H](O)CO)OC(C(=O)O)=C[C@@H]1N=C(N)N [ZANAMIVIR] |  |  | > 100 |  |  |  |  |  |  |  |  | > 100 |  | 1.3 |  |  |  | 0.14 |  | 
14 | CC(N)C12CC3CC(CC(C3)C1)C2 (stereo unspecified) [RIMANTADINE] |  |  | ≥ 500 |  |  |  |  |  |  |  |  | > 500 |  | 28 |  |  |  | > 500 |  | 

Source: ChEMBL document CHEMBL4152296, “Synthesis, biological evaluation and molecular modeling of novel azaspiro dihydrotriazines as influenza virus inhibitors targeting the host factor dihydrofolate reductase (DHFR)” (Eur J Med Chem, 2018)
